Measurements pooled from the literature.
Compare with care: the assays were run in different laboratories.
IRAK4: Interleukin-1 receptor-associated kinase 4 (IRAK4, Homo sapiens, UniProt Q9NWZ3)
TGFBR1: TGF-beta receptor type-1 (TGFBR1, Homo sapiens, UniProt P36897)
P2RY14: P2Y purinoceptor 14 (P2RY14, Homo sapiens, UniProt Q15391)

CNC(=O)c1ccccc1Nc1nc(Nc2ccc(CO)cc2)ncc1C#N — IC50 (IRAK4; enzyme activity, inhibitor, radiometric): 0.108 µM
Oc1ccccc1-c1n[nH]cc1-c1ccnc2ccccc12 — IC50 (TGFBR1; enzyme activity, inhibitor, radiometric): 7.4 µM
C#Cc1cnc(Nc2ccnc(CO)c2)nc1Nc1ccccc1S(C)(=O)=NC#N (stereo not shown) — IC50 (IRAK4; enzyme activity, inhibitor, radiometric): 0.00447 µM
O=C(O)c1cc(-c2ccc(-c3ccc(Cl)s3)cc2)c2ccc(-c3ccc(C(F)(F)F)cc3)cc2c1 — IC50 (P2RY14; ligand displacement in cells, flow cytometry): 2.04 µM
CC(C)OC(=O)[C@H](Cc1c[nH]c2ccccc12)NC(=O)COc1ccccc1 — IC50 (P2RY14; cAMP, antagonist): 0.0044 µM
O=C(NO)c1ccc(Cn2cnc3c(Nc4cccc([N+](=O)[O-])c4)ncnc32)cc1 — IC50 (Histone deacetylase 3 (HDAC3, Homo sapiens, UniProt O15379); enzyme activity, inhibitor, fluorescence): < 0.002 µM
Cn1ccc(-c2ccc(-c3cc(C(=O)O)cc4cc(-c5ccc(C(F)(F)F)cc5)ccc34)cc2)n1 — IC50 (P2RY14; ligand displacement in cells, flow cytometry): 0.0355 µM
NCC(=O)O — IC50 (ltaE (Escherichia coli, UniProt P75823); enzyme activity, inhibitor): 1900 µM
OCc1ccc(Nc2ncc(Cl)c(Nc3ccccc3-c3ncc[nH]3)n2)cc1 — IC50 (IRAK4; enzyme activity, inhibitor, radiometric): 0.0849 µM
CC(C)OC(=O)[C@H](Cc1c[nH]c2ccccc12)NC(=O)c1ccc2ncccc2c1 — IC50 (P2RY14; cAMP, antagonist): 0.0106 µM
C=CCC1c2ccc(OC)c(OC)c2CN2CCc3cc4c(cc3C12)OCO4 (stereo not shown) — IC50 (P2X purinoceptor 7 (P2RX7, Homo sapiens, UniProt Q99572); ion current, patch clamp): 0.47 µM
CNC(=O)c1ccccc1Nc1nc(Nc2ccnc(CO)c2)ncc1Cl — IC50 (IRAK4; enzyme activity, inhibitor, radiometric): 0.0115 µM
O=C(O)c1cc(-c2ccc(-n3ccnn3)cc2)c2ccc(-c3ccc(C(F)(F)F)cc3)cc2c1 — IC50 (P2RY14; ligand displacement in cells, flow cytometry): 0.0244 µM
CS(=O)(=NC#N)c1ccccc1Nc1nc(Nc2ccc(CO)nc2)ncc1Cl (stereo not shown) — IC50 (IRAK4; enzyme activity, inhibitor, radiometric): 0.0189 µM
O=C(N[C@@H](Cc1c[nH]c2ccccc12)C(=O)O)c1ccco1 — IC50 (P2RY14; cAMP, antagonist): 0.0234 µM
O=C(O)c1cc(-c2ccc(-n3cc(CCO)nn3)cc2)c2ccc(-c3ccc(C(F)(F)F)cc3)cc2c1 — IC50 (P2RY14; ligand displacement in cells, flow cytometry): 0.153 µM
COc1ccc(OCC(=O)N[C@@H](Cc2c[nH]c3ccccc23)C(=O)OC(C)C)cc1 — IC50 (P2RY14; cAMP, antagonist): 0.0156 µM
OCc1ccc(Nc2ncc(Cl)c(Nc3ccccc3-c3nccs3)n2)cc1 — IC50 (IRAK4; enzyme activity, inhibitor, radiometric): 0.0264 µM
Cn1cc(-c2ccnc3ccccc23)c(-c2ccccn2)n1 — IC50 (TGFBR1; enzyme activity, inhibitor, radiometric): 0.75 µM
Cc1ccc(OCC(=O)N[C@@H](Cc2c[nH]c3ccccc23)C(=O)OC(C)C)cc1 — IC50 (P2RY14; cAMP, antagonist): 0.0012 µM
C=CCn1c(=O)c2cnc(Nc3ccc(N4CCN(C)CC4)cc3)nc2n1-c1ccc2c(n1)[C@@](O)(CC)CC2 — IC50 (Cytochrome P450 2D6 (CYP2D6, Homo sapiens, UniProt P10635); enzyme activity, inhibitor): 50 µM
CS(=O)(=NC#N)c1ccccc1Nc1nc(Nc2ccnc(CO)c2)ncc1Cl (stereo not shown) — IC50 (IRAK4; enzyme activity, inhibitor, radiometric): 0.0286 µM
CC(C)(C)NS(=O)(=O)c1cccc(C(=O)N2CC3(CCC4(CC4)CC3)c3cc(NS(C)(=O)=O)ccc32)c1 — IC50 (Kinesin-like protein KIF11 (KIF11, Homo sapiens, UniProt P52732); ATPase activity, inhibitor): > 100 µM
O=C(O)c1cc(-c2ccc(-n3nncc3CCOP(=O)(O)O)cc2)c2ccc(-c3ccc(C(F)(F)F)cc3)cc2c1 — IC50 (P2RY14; ligand displacement in cells, flow cytometry): 0.157 µM
C#Cc1cnc(Nc2ccc(CO)cc2)nc1Nc1ccccc1C(=O)NC — IC50 (IRAK4; enzyme activity, inhibitor, radiometric): 0.00051 µM
